ChEMBL document CHEMBL4028897 (J Med Chem, 2017)
The source made the active and inactive calls. The calls are words filed in the database; no cut-off is given here.

What was measured:
[1] = biological target: T1, D(3) dopamine receptor (Homo sapiens, UniProt P35462); test: Displacement of [125I]ABN from human dopamine D3 receptor expressed in HEK293 cell membranes after 60 mins by scintillation counting method
[2] = biological target: D(2) dopamine receptor (Homo sapiens, UniProt P14416); test: Displacement of [125I]ABN from human dopamine D2 long receptor expressed in HEK293 cell membranes after 60 mins by scintillation counting method
D(2) dopamine receptor, sequence (P14416 whole entry): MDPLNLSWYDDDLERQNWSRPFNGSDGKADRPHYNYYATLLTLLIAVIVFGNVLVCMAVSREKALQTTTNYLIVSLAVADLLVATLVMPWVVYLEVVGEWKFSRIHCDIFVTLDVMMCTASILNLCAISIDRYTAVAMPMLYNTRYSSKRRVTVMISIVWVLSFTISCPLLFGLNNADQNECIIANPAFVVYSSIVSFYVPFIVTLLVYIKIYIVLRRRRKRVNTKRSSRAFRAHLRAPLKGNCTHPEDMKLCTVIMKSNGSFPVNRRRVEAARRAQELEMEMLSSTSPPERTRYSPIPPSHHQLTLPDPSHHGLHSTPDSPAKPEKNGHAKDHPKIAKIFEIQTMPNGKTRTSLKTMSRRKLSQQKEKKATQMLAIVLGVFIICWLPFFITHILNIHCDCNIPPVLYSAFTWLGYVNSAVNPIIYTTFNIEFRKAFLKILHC
How it was run: (§1)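 Nonspecific binding defined with 20 μM (+)-butaclamol. Inhibitor spanned 5 log units, two concentrations per decade, in triplicate. Stopped with ice-cold Tris/NaCl wash and glass-fiber filtration.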

[3] = organism: Homo sapiens; test: Selectivity ratio of Ki for human dopamine D2 long receptor to Ki for human dopamine D3 receptor; how it was run: as §1
[4] = biological target: T1, D(3) dopamine receptor; test: Agonist activity at human ProLink-tagged dopamine D3 receptor expressed in human U2OS cells assessed as induction of EA-tagged beta-arrestin binding at 10 times Ki after 90 mins by chemoluminescence assay; format: cell-based
[5] = biological target: T1, D(3) dopamine receptor; test: Agonist activity at human dopamine D3 receptor expressed in human U2OS cells assessed as inhibition of forskolin-dependent stimulation of adenylyl cyclase at 10 times Ki; format: functional, cell-based
[6] = biological target: T1, D(3) dopamine receptor; test: Partial agonist activity at human dopamine D3 receptor expressed in human U2OS cells assessed as inhibition of forskolin-dependent stimulation of adenylyl cyclase at 10 times Ki; format: functional, cell-based
[7] = biological target: T2, 5-hydroxytryptamine receptor 1A (Homo sapiens, UniProt P08908); test: Displacement of [3H]8-OH-DPAT from human 5-HT1A receptor expressed in CHO-K1 cell membranes after 60 mins by scintillation counting method
T2 sequence (P08908 whole entry): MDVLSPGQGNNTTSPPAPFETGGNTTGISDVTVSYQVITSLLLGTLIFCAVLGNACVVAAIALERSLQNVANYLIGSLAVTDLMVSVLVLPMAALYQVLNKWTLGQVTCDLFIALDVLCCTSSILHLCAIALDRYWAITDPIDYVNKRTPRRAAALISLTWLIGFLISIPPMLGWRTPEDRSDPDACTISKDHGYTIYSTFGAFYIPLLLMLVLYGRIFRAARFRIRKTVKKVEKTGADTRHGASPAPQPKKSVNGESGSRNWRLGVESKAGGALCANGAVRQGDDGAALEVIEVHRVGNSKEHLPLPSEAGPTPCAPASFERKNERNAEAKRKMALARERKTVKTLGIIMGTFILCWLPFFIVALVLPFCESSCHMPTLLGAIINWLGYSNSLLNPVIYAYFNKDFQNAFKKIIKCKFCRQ
How it was run: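 CHO-K1 membranes expressing human 5-HT1AR in 50 mM Tris-HCl, 10 mM MgSO4, 0.5 mM EDTA, 0.1% ascorbic acid, pH 7.4. […] Nonspecific binding with 10 μM metergoline. Competitor over 5 log units, two per decade, in triplicate. Ice-cold 10 mM Tris-HCl (pH 7.4) wash, glass-fiber filtration.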

[8] = biological target: T3, 5-hydroxytryptamine receptor 2C (Homo sapiens) (UniProt P28335); test: Binding affinity to 5-HT2C receptor (unknown origin)
T3 sequence (whole entry): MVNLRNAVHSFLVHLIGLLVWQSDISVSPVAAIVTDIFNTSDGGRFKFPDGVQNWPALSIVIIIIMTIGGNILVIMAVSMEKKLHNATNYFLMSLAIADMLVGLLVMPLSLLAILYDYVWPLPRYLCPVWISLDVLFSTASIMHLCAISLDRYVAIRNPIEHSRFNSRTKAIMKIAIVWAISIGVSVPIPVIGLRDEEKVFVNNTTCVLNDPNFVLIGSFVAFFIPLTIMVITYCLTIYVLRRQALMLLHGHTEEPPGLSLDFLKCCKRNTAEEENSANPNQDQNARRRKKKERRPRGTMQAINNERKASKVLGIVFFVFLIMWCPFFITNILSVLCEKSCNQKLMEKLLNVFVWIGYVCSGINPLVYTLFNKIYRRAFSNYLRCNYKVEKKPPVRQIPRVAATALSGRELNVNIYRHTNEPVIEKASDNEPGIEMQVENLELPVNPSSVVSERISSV

[9] = biological target: 5-hydroxytryptamine receptor 2A (Homo sapiens) (UniProt P28223); test: Binding affinity to 5-HT2A receptor (unknown origin)
5-hydroxytryptamine receptor 2A (Homo sapiens), sequence (P28223 whole entry): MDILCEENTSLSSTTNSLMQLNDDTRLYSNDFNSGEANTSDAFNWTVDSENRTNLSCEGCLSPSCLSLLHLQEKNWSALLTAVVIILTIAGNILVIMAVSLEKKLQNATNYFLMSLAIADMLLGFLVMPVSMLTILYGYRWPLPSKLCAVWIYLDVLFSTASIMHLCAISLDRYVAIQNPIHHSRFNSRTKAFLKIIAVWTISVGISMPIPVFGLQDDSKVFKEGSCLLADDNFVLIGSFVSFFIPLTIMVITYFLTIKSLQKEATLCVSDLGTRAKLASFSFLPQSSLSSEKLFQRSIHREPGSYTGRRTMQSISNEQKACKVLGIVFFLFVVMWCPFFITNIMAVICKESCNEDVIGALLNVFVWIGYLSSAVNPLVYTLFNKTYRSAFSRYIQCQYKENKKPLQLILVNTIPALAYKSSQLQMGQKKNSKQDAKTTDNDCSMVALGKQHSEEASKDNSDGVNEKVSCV

T1 sequence (P35462 whole entry): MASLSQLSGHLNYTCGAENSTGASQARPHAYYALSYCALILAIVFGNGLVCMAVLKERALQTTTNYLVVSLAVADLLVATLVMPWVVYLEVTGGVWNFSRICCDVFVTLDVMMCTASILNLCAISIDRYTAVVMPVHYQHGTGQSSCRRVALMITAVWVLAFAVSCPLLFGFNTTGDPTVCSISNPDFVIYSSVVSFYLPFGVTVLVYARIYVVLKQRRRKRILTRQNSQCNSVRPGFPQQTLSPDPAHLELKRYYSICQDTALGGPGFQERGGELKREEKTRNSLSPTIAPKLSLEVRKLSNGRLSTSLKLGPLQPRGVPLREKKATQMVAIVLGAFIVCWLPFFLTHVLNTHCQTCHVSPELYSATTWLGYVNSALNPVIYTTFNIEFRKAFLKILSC

Row | SMILES | Ki [1] [nM] | Ki [2] [nM] | Ratio Ki [3] | Activity [4] | Activity [5] | Activity [6] | Ki [7] [nM] | Activity [8] | Activity [9]
1 | COc1ccc(N2CCC3(CCN(CCCSc4nnc(-c5ccccc5)n4C)CC3)CC2)cc1 | 97.7 | 105000 | 1070 |  |  |  |  |  | 
2 | Cn1c(SCCCN2CC3(CCN3c3ccc(F)cc3)C2)nnc1-c1ccccc1 | 18200 | > 110000 | > 6 |  |  |  |  |  | 
3 | COc1ccccc1N1CC2(CN(CCCSc3nnc(-c4ccccc4)n3C)C2)C1 | 833 | 21200 | 25.5 |  |  |  |  |  | 
4 | Cn1c(SCCCN2CCC3(CC2)CCN(c2ccccn2)CC3)nnc1-c1ccccc1 | 871 | 83700 | 96.1 |  |  |  |  |  | 
5 | COc1ccccc1N1CCC12CN(CCCSc1nnc(-c3ccccc3)n1C)C2 | 4790 | 115000 | 24 |  |  |  |  |  | 
6 | COc1ccccc1N1CC2(CCN(CCCSc3nnc(-c4ccccc4)n3C)CC2)C1 | 235 | 37600 | 160 |  |  |  |  |  | 
7 | COc1ccccc1N1CCC2(CN(CCCSc3nnc(-c4ccccc4)n3C)C2)C1 | 192 | 60200 | 313 |  |  |  |  |  | 
8 | COc1ccccc1N1CCC12CCN(CCCSc1nnc(-c3ccccc3)n1C)CC2 | 169 | 29300 | 173 |  |  |  |  |  | 
9 | Cn1c(SCCCN2CCC3(CC2)CCN(c2cccc(C#N)c2)CC3)nnc1-c1ccccc1 | 438 | 57100 | 130 |  |  |  |  |  | 

Stronger by Ki [1], values ahead:

Row | Ki [1] [nM] | Ki [2] [nM] | Ratio Ki [3] | Activity [4] | Activity [5] | Activity [6] | Ki [7] [nM] | Activity [8] | Activity [9] | SMILES
10 | 24.2 | 6370 | 264 | inactive | inactive |  |  |  |  | COc1ccccc1N1CCC2(CCN(CCCSc3nnc(-c4ccccc4)n3C)C2)C1 (racemic)
11 | 12 | 10900 |  |  |  | Active | 931 | Active | Active | COc1ccccc1N1CCC2(CCN(CCCSc3nnc(-c4ccccc4)n3C)CC2)CC1
12 | 82.4 | 7500 | 91 |  |  |  |  |  |  | Cn1c(SCCCN2CCC3(CC2)CCN(c2cccc(Cl)c2Cl)CC3)nnc1-c1ccccc1
13 | 6.5 | 260 |  |  |  |  | 0.22 |  |  | COc1ccccc1N1CCN(CCCSc2nnc(-c3ccccc3)n2C)CC1
14 | 19.6 | 6170 |  | inactive | inactive |  | 724 | Active | Active | COc1ccccc1N1CCC2(CCN(CCCSc3nnc(-c4ccccc4)n3C)CC2)C1
15 | 25.6 | 9790 | 383 | inactive | inactive |  | 587 | Active | Active | Cn1c(SCCCN2CCC3(CC2)CCN(c2ccc(F)cc2)CC3)nnc1-c1ccccc1
